# Read-outs that look alike come from different tables or passages of the source. Bridge positions count the residues as written; N and C are the ends. Ends that are not written are not given here. Peptide text beside a SMILES is read from it.
# T1: ActRIIB-Fc (Homo sapiens, UniProt Q13705)
# T1 sequence (Q13705 19-135): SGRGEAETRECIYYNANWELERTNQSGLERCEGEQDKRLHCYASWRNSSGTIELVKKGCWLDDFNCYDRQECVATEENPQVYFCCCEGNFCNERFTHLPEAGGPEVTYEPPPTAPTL
# T2: ActRIIB-Fc (extracellular domain of human ActRIIB, activin receptor type-2B, fused to human IgG-Fc) (human, UniProt Q13705 19-135)
# T2 sequence: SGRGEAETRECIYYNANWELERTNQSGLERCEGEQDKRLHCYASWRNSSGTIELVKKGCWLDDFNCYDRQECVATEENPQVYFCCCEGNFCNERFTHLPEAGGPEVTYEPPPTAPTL
# How the values were obtained:
# ActRIIB-Fc [1] = molecular target: T1, ActRIIB-Fc; assay: SPR binding assay, ActRIIB-Fc
# In short: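 ActRIIB-Fc immobilized on a CM5 chip by amine coupling to about 3000 RU in PBS/0.01% P20 at 22 °C. Peptide concentration series injected in PBS/0.01% P20/1% DMSO at 75 μL/min: 60 s contact, up to 60 s dissociation. Double-referenced data globally fitted to a 1:1 model for kon and koff, KD = koff/kon. For fast off-rates, KD from a steady-state 1:1 fit.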
# ActRIIA-Fc [2] = molecular target: T3, ActRIIA-Fc (Homo sapiens, UniProt P27037); assay: SPR binding assay, ActRIIA-Fc
# In short: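 ActRIIA-Fc amine-coupled to a CM5 chip to about 9000 RU in PBS/0.01% P20 at 22 °C. Peptide concentration series run in PBS/0.01% P20/1% DMSO at 75 μL/min: 60 s association, up to 60 s dissociation. Sensorgrams double-referenced and globally fitted to a 1:1 model, KD = koff/kon. For fast off-rates, KD taken from a 1:1 steady-state fit.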
# ActRIIA-Fc [3] = molecular target: T3, ActRIIA-Fc; assay: Plate ELISA, ligand binding of ActRIIA-Fc; conditions: ligand directly coated; HRP anti-human IgG Fc, chemiluminescence
# In short: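 Wells coated directly with each ligand overnight at 4 °C, then blocked with 0.5% BSA in PBS for 2 h at room temperature. ActRIIA-Fc added, then washed three times with PBST. Bound Fc protein detected with HRP goat anti-human IgG Fc (5000-fold dilution in 0.5% BSA/PBS) and a chemiluminescence reagent.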
# Target sequence in this assay (P27037 20-134 limits assumed): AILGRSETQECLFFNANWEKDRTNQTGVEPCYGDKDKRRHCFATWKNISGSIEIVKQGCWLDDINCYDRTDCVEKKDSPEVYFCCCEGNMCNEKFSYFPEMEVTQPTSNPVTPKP
# ActRIIB-Fc [4] = molecular target: T1, ActRIIB-Fc; assay: Plate ELISA, ligand binding of ActRIIB-Fc; conditions: ligand directly coated; HRP anti-human IgG Fc, chemiluminescence
# mice = conditions: injection to mice; ref Suragani et al. [9]; cited from earlier work
# [5] = molecular target: T2, ActRIIB-Fc (extracellular domain of …); assay: SPR
# ActRIIA-Fc [6] = molecular target: ActRIIA-Fc (UniProt P27037); assay: SPR
# ActRIIA-Fc (UniProt P27037), sequence (P27037 20-135): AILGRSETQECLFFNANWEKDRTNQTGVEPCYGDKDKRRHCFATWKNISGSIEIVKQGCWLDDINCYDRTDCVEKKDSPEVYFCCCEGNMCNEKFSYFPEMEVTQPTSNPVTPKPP
# [7] = molecular target: T2, ActRIIB-Fc (extracellular domain of …); assay: SPR; remark: listed apart in the source
# ActRIIB-Fc/ActRIIA-Fc = conditions: ref [3]; cited from earlier work
molecule,measurement,setting,value
CC[C@H](C)[C@@H]1NC(=O)[C@H](CCCNC(=N)N)NC(=O)[C@H](CCCNC(=N)N)NC(=O)[C@H](C(C)C)NC(=O)[C@H](CO)NC(=O)[C@H]([C@@H](C)O)NC(=O)CNC(=O)[C@H](Cc2ccccc2)NC(=O)[C@@H](NC(=O)[C@@H](N)C(C)C)CSSC[C@@H](C(=O)N[C@H](C(=O)O)C(C)C)NC1=O [AR2mini] (H-VCFGTSVRRICV-OH; disulfide 2-11),koff,ActRIIB-Fc [1],> 0.1 s⁻¹
C[C@@H]1NC(=O)[C@H](CCCNC(=N)N)NC(=O)[C@H]([C@@H](C)O)NC(=O)[C@@H](NC(=O)[C@H](CCC(N)=O)NC(=O)[C@H](Cc2ccccc2)NC(=O)[C@@H]2CCCN2)CSSC[C@@H](C(=O)N[C@H](C(=O)N[C@@H](CCCCN)C(=O)N[C@@H](CO)C(=O)O)[C@@H](C)O)NC(=O)[C@H](Cc2ccc(O)cc2)NC(=O)[C@H](Cc2ccc(O)cc2)NC(=O)[C@H](Cc2c[nH]c3ccccc23)NC(=O)CNC(=O)[C@H](CC(=O)O)NC(=O)[C@H](CCCNC(=N)N)NC1=O [AR8] (H-PFQCTRARDGWYYCTKS-OH; disulfide 4-14),koff,ActRIIB-Fc [1],> 0.1 s⁻¹
CC(C)C[C@@H]1NC(=O)[C@H]([C@@H](C)O)NC(=O)[C@H](CCCCN)NC(=O)[C@@H]2CCCN2C(=O)[C@H](Cc2c[nH]c3ccccc23)NC(=O)[C@@H](NC(=O)[C@H](CCCCN)NC(=O)[C@H](Cc2ccc(O)cc2)NC(=O)[C@@H](N)Cc2c[nH]cn2)CSSC[C@@H](C(=O)N[C@@H](Cc2c[nH]c3ccccc23)C(=O)N[C@@H](CC(N)=O)C(=O)N[C@@H](Cc2c[nH]cn2)C(=O)O)NC(=O)[C@H](CCCCN)NC(=O)[C@H](Cc2ccccc2)NC1=O [AR9] (H-HYKCWPKTLFKCWNH-OH; disulfide 4-12),koff,ActRIIB-Fc [1],0.049 s⁻¹
same,Kd,ActRIIA-Fc [2],> 100 µM
"GDF11: growth differentiation factor 11, R&D Systems (1958-GD)","binding to ActRIIA-Fc (plate ELISA), in words",ActRIIA-Fc [3],binds to activin A and GDF11
same,"binding to ActRIIB-Fc (plate ELISA), in words",ActRIIB-Fc [4],"binds to activin A, MSTN, and GDF11 in a concentration-dependent manner"
same,"anemia, in words",mice,causes anemia
"MSTN: recombinant mature human MSTN (myostatin), ActRIIB ligand","binding to ActRIIA-Fc (plate ELISA), in words",ActRIIA-Fc [3],but not MSTN
same,"binding to ActRIIB-Fc (plate ELISA), in words",ActRIIB-Fc [4],"binds to activin A, MSTN, and GDF11 in a concentration-dependent manner"
"activin A: ActRIIB ligand, purchased from R&D Systems (338-AC)","binding to ActRIIA-Fc (plate ELISA), in words",ActRIIA-Fc [3],binds to activin A and GDF11
same,"binding to ActRIIB-Fc (plate ELISA), in words",ActRIIB-Fc [4],"binds to activin A, MSTN, and GDF11 in a concentration-dependent manner"
PFQCTRARDGWYYCTKS-OH (disulfide 4-14 (inferred)) [AR8],Kd,[5],3.6 µM
same,Kd,ActRIIA-Fc [6],18 µM
VCDGTSVPRICV-OH (disulfide 2-11 (inferred)) [AR2mut],Kd,[7],> 100 µM
HYKCWPKTLFKCWNH-OH (disulfide 4-12 (inferred)) [AR9],Kd,[7],0.86 µM
VCFGTSVRRICV-OH (disulfide 2-11 (inferred)) [AR2mini],Kd,ActRIIA-Fc [6],19 µM
same,Kd,[7],1.8 µM
"BMP9: bone morphogenetic protein 9, R&D Systems (3209-BP) (protein, UniProt Q9UK05 320-429, looked up) Growth/differentiation factor …: SAGAGSHCQKTSLRVNFEDIGWDSWIIAPKEYEAYECKGGCFFPLADDVTPTKHAIVQTLVHLKFPTKVGKACCVPTKLSPISVLYKDDMGVPTLKYHYEGMSVAECGCR","PPI with ActRIIB-Fc/ActRIIA-Fc, in words",ActRIIB-Fc/ActRIIA-Fc,have been previously reported
